The source made the active and inactive calls. The calls are words filed in the database; no cut-off is given here.
Columns and labels:
[1] = molecular target: T1, Muscarinic acetylcholine receptor M1 (Homo sapiens, UniProt P11229); assay: Displacement of [3H]N-methyl Scopolamine from human cloned muscarinic M1 receptor expressed in CHO cell membrane; format: cell membranes
T1 sequence (P11229 whole entry): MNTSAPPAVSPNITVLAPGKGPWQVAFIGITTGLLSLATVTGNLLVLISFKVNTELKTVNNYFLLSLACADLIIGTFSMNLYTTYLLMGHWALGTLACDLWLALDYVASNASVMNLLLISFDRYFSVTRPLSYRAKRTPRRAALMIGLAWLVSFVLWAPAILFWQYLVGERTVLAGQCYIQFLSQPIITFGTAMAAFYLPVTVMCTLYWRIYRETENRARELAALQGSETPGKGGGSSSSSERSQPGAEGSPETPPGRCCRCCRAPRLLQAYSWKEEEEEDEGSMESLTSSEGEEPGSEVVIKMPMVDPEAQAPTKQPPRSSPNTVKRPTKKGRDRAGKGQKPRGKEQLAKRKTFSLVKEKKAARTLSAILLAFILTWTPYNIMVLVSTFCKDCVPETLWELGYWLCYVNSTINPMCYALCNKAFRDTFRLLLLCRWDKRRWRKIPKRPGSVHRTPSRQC
In short: (§1)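 SPA format with CHO cell membrane preparations bearing human M1 or M2 receptor; competition versus 0.5 nM [3H]-N-methyl scopolamine; Ki reported; mean of two or more independent assays.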

[2] = molecular target: T2, Muscarinic acetylcholine receptor M1 (Homo sapiens) (UniProt P11229); assay: Agonist activity at human cloned muscarinic M1 receptor expressed in CHO cells assessed as effect on calcium mobilization by FLIPR; format: functional, cell-based
T2 sequence (whole entry): T1 sequence (P11229 whole entry)
In short: (§2)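 CHO cells stably carrying cloned human M1, M2 or M3 receptor; compound applied alone and checked for direct receptor stimulation, read as calcium mobilization on a standard FLIPR protocol.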

Mus musculus [3] = assay: Bronchoprotection in Balb/C mouse bronchoconstriction model assessed as inhibition of aerosolized methacholin-induced bronchoconstriction at 5 ug administered intranasally 24 hrs before methacholin challenge; format: functional
[4] = molecular target: T3, Muscarinic acetylcholine receptor M3 (Homo sapiens, UniProt P20309); assay: Antagonist activity against human cloned muscarinic M3 receptor expressed in CHO cells assessed as inhibition of acetylcholine-induced calcium mobilization by measuring ratio of acetylcholine EC50 in presence and absence of compound by FLIPR assay; format: functional, cell-based; conditions: read-out: pA2 (converted)
In short: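 CHO cells expressing cloned human M3 receptor, stimulated with ACh. Calcium mobilization read by a standard FLIPR protocol. ACh EC50 was measured with and without a single concentration of compound, and pA2 was derived from the ratio of the EC50s.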

[5] = molecular target: T4, Muscarinic acetylcholine receptor M2 (Homo sapiens) (UniProt P08172); assay: Agonist activity at human cloned muscarinic M2 receptor expressed in CHO cells assessed as effect on calcium mobilization by FLIPR; format: functional, cell-based; in short: as §2
T4 sequence (whole entry): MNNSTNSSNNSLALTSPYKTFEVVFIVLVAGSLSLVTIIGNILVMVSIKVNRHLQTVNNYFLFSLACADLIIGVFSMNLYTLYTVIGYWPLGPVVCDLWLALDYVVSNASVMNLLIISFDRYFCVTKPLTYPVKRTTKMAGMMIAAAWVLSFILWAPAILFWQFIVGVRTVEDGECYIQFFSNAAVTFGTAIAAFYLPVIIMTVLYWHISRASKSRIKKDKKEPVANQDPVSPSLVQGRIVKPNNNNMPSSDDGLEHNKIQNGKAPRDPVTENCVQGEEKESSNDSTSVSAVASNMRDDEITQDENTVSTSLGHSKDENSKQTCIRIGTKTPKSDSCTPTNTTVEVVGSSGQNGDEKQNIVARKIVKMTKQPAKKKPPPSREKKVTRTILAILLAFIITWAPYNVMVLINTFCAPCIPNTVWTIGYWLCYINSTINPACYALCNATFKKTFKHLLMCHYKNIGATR

[6] = molecular target: T3, Muscarinic acetylcholine receptor M3; assay: Displacement of [3H]N-methyl Scopolamine from human cloned muscarinic M3 receptor expressed in CHO cell membrane; format: cell membranes
In short: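 SPA-format competition binding on membranes from CHO cells expressing the human M3 receptor, against 0.5 nM [3H]-N-methyl scopolamine. Ki values are the mean of two or more independent assays.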

[7] = molecular target: T1, Muscarinic acetylcholine receptor M1; assay: Antagonist activity against human cloned muscarinic M1 receptor expressed in CHO cells assessed as inhibition of acetylcholine-induced calcium mobilization by FLIPR; format: functional, cell-based
[8] = molecular target: T5, Muscarinic acetylcholine receptor M2 (Homo sapiens, UniProt P08172); assay: Antagonist activity against human cloned muscarinic M2 receptor expressed in CHO cells assessed as inhibition of acetylcholine-induced calcium mobilization by FLIPR; format: functional, cell-based
T5 sequence (P08172 whole entry): T4 sequence (whole entry)

[9] = molecular target: T3, Muscarinic acetylcholine receptor M3; assay: Antagonist activity against human cloned muscarinic M3 receptor expressed in CHO cells assessed as inhibition of acetylcholine-induced calcium mobilization by FLIPR; format: functional, cell-based
[10] = molecular target: T3, Muscarinic acetylcholine receptor M3; assay: Agonist activity at human cloned muscarinic M3 receptor expressed in CHO cells assessed as effect on calcium mobilization by FLIPR; format: functional, cell-based; in short: as §2
[11] = molecular target: T1, Muscarinic acetylcholine receptor M1; assay: Antagonist activity against human cloned muscarinic M1 receptor expressed in CHO cells assessed as inhibition of acetylcholine-induced calcium mobilization by measuring ratio of acetylcholine EC50 in presence and absence of compound by FLIPR assay; format: functional, cell-based; conditions: read-out: pA2 (converted)
In short: (§3)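 Run as pA2 determination on FLIPR in CHO cells expressing human M1 or M2 receptor: ACh concentration–response run with and without a single concentration of compound, calcium mobilization read, and the ratio of ACh EC50 values used to derive pA2.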

[12] = molecular target: T5, Muscarinic acetylcholine receptor M2; assay: Displacement of [3H]N-methyl Scopolamine from human cloned muscarinic M2 receptor expressed in CHO cell membrane; format: cell membranes; in short: as §1
[13] = molecular target: T5, Muscarinic acetylcholine receptor M2; assay: Antagonist activity against human cloned muscarinic M2 receptor expressed in CHO cells assessed as inhibition of acetylcholine-induced calcium mobilization by measuring ratio of acetylcholine EC50 in presence and absence of compound by FLIPR assay; format: functional, cell-based; conditions: read-out: pA2 (converted); in short: as §3
Mus musculus [14] = assay: Bronchoprotection in Balb/C mouse bronchoconstriction model assessed as inhibition of aerosolized methacholin-induced bronchoconstriction at 50 ug administered intranasally 24 hrs before methacholin challenge; format: functional
In short: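 Conscious mice given compound by inhalation at 50 µg per mouse 24 h before challenge with aerosolized methacholine; bronchoconstriction inhibition recorded.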

Mus musculus [15] = assay: Bronchoprotection in Balb/C mouse bronchoconstriction model assessed as inhibition of aerosolized methacholin-induced bronchoconstriction at 5 ug administered intranasally before 0.25 to 48 hrs before methacholin challenge; format: functional, organism-based
In short: (§4)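 Balb/C mice (n = 4) dosed intranasally at 0.5 or 5.0 µg per mouse, then challenged with aerosolized methacholine 30 mg/ml for 2 min at 0.25–48 h after dosing; Penh by plethysmography over 5 min, expressed as post-drug/pre-drug Penh ratio.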

Mus musculus [16] = assay: Bronchoprotection in Balb/C mouse bronchoconstriction model assessed as inhibition of aerosolized methacholin-induced bronchoconstriction administered intranasally before 5 hrs before methacholin challenge; format: functional, organism-based
In short: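 Balb/C mice (n = 4) dosed intranasally across a dose range (µg/mouse), challenged 5 h later with aerosolized methacholine 30 mg/ml for 2 min; Penh by whole-body plethysmography over 5 min; ratio of post-drug to pre-drug Penh (1.0 = 0% inhibition, 0.0 = 100%); ED50 from dose–response.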

Mus musculus [17] = assay: Bronchoprotection in Balb/C mouse bronchoconstriction model assessed as inhibition of aerosolized methacholin-induced bronchoconstriction at 0.5 ug administered intranasally before 0.25 to 48 hrs before methacholin challenge; format: functional, organism-based; in short: as §4

SMILES	Ki [1] [nM]	Activity [2]	inhibition (INH) (Mus musculus [3]) [%]	Kb [4] [nM]	Activity [5]	Ki [6] [nM]	IC50 [7] [nM]	IC50 [8] [nM]	IC50 [9] [nM]	Activity [10]	Kb [11] [nM]	Ki [12] [nM]	Kb [13] [nM]	inhibition (INH) (Mus musculus [14]) [%]	Activity (Mus musculus [15])	Activity (Mus musculus [16])	Activity (Mus musculus [17])
C[N+]1(C)[C@@H]2CC[C@H]1C[C@@H](CC(CO)(c1ccccc1)c1ccccc1)C2.[Br-]	1.26	inactive	23	3.16	inactive	2.51	< 10	< 10	< 10	inactive	1.58	3.98	5.01	–	–	–	–
CN1[C@@H]2CC[C@H]1C[C@@H](CC(CNC(=O)NCc1ccccc1)(c1ccccc1)c1ccccc1)C2	–	inactive	–	–	inactive	–	1020	1270	1340	inactive	–	–	–	–	–	–	–
CN1[C@@H]2CC[C@H]1C[C@@H](CC(CO)(c1ccccc1)c1ccccc1)C2	1	inactive	15	3.98	inactive	2.51	< 10	< 10	< 10	inactive	1.26	12.6	6.31	–	–	–	–
CN1[C@@H]2CC[C@H]1C[C@@H](CC(CNS(=O)(=O)c1ccccc1)(c1ccccc1)c1ccccc1)C2	–	inactive	–	–	inactive	–	770	458	1060	inactive	–	–	–	–	–	–	–
CCNC(=O)NCC(C[C@H]1C[C@H]2CC[C@@H](C1)N2C)(c1ccccc1)c1ccccc1	–	inactive	–	–	inactive	–	1280	1550	1940	inactive	–	–	–	–	–	–	–
CN1[C@@H]2CC[C@H]1C[C@@H](CC(c1ccccc1)(c1ccccc1)c1ccccc1)C2	–	inactive	–	–	inactive	–	105	1200	206	inactive	–	–	–	–	–	–	–
CN1[C@@H]2CC[C@H]1C[C@@H](CC(C#N)(c1ccccc1)c1ccccc1)C2	0.1	inactive	11	0.0631	inactive	0.158	< 10	< 10	< 10	inactive	0.0158	0.501	0.316	–	–	–	–
CN1[C@@H]2CC[C@H]1C[C@@H](CC(CNS(C)(=O)=O)(c1ccccc1)c1ccccc1)C2	–	inactive	–	–	inactive	–	1600	2120	2730	inactive	–	–	–	–	–	–	–
CN1[C@@H]2CC[C@H]1C[C@@H](CC(O)(c1ccccc1)c1ccccc1)C2	0.501	inactive	–	2.51	inactive	2	< 10	< 10	< 10	inactive	0.794	6.31	3.98	<5	–	–	–
C[N+]1(C)[C@@H]2CC[C@H]1C[C@@H](CC(O)(c1ccccc1)c1ccccc1)C2.[Br-]	1.58	inactive	34	0.501	inactive	3.16	< 10	< 10	< 10	inactive	0.251	3.98	0.501	–	–	–	–
CN1[C@@H]2CC[C@H]1C[C@@H](CC(C(=O)O)(c1ccccc1)c1ccccc1)C2	–	inactive	–	–	inactive	–	277	240	687	inactive	–	–	–	–	–	–	–
CC(=O)NCC(C[C@H]1C[C@H]2CC[C@@H](C1)N2C)(c1ccccc1)c1ccccc1	–	inactive	–	–	inactive	–	2200	3480	2900	inactive	–	–	–	–	–	–	–
CN1[C@@H]2CC[C@H]1C[C@@H](CC(CNC(N)=O)(c1ccccc1)c1ccccc1)C2	–	inactive	–	–	inactive	–	3830	5340	6400	inactive	–	–	–	–	–	–	–
C[N+]1(C)[C@@H]2CC[C@H]1C[C@@H](CC(C#N)(c1ccccc1)c1ccccc1)C2.[Br-]	0.0501	inactive	>95	0.02	inactive	0.0631	< 10	< 10	< 10	inactive	0.00398	0.158	0.0501	–	Active	Dose-dependent effect	Active
CN1[C@@H]2CC[C@H]1C[C@@H](CC(C(=O)NCc1ccccc1)(c1ccccc1)c1ccccc1)C2	–	inactive	–	–	inactive	–	596	545	839	inactive	–	–	–	–	–	–	–

Reference: ChEMBL document CHEMBL1153488, “Discovery of (3-endo)-3-(2-cyano-2,2-diphenylethyl)-8,8-dimethyl-8-azoniabicyclo[3.2.1]octane bromide as an efficacious inhaled muscarinic acetylcholine receptor antagonist for the treatment of COPD” (Bioorg Med Chem Lett, 2009)
